Reference: ChEMBL document CHEMBL2069228, “Antidiabetic compounds from Sarracenia purpurea used traditionally by the Eeyou Istchee Cree First Nation” (J Nat Prod, 2012)

Tests used:
[1] = test system: C2C12; assay: Increase in glucose uptake in mouse C2C12 cells incubated for 18 hrs using [3H]-2-deoxy-D-glucose by liquid scintillation counting; type: functional, cell-based
In short: (§1)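 Differentiated confluent C2C12 myotubes were held 18 h in DMEM with 2% horse serum containing compound (6.25–100 μM; 0.1% DMSO vehicle control). Cells were equilibrated 30 min at 37 °C in Krebs phosphate buffer pH 7.4 with 5 mM glucose, rinsed glucose-free, then given 10 μM 2-deoxy-D-glucose plus 1 μCi/mL [3H]-2-deoxyglucose for 10 min at 37 °C. Cells were lysed in 0.1 M NaOH and counted by scintillation.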

[2] = test system: C2C12; assay: Increase in glucose uptake in mouse C2C12 cells incubated for 18 hrs using [3H]-2-deoxy-D-glucose by liquid scintillation counting relative to DMSO; type: functional; set-up: concentration or dose not given beside the values; in short: as §1
[3] = target: T1, Glucose-6-phosphatase catalytic subunit 1 (Rattus norvegicus) (UniProt P43428); assay: Inhibition of glucose-6-phosphatase enzymatic activity in rat […] cells at 50 uM using G6P substrate incubated for 18 hrs by colorimetric assay; type: cell-based
T1 sequence (whole entry): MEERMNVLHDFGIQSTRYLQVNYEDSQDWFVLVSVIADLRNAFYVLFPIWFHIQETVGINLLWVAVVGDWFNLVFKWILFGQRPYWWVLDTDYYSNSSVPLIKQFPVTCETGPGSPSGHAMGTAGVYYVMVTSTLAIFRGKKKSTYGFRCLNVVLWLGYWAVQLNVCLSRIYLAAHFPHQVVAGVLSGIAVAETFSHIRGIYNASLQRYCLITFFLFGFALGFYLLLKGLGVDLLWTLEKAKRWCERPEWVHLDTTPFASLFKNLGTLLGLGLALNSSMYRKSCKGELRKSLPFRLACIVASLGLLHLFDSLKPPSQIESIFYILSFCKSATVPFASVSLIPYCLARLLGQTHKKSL
In short: (§2)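 H4IIE rat hepatoma cells at 90% confluence were treated 18 h with compound (1–100 μM; 0.1% DMSO control, 100 nM insulin reference). Cells were lysed in 15 mM phosphate buffer pH 6.5 with 0.05% Triton and 1.3 mM phenol, and lysate was incubated with 200 mM glucose-6-phosphate for 40 min at 37 °C. Glucose formed was read by glucose oxidase colorimetry at 505 nm and normalised to protein.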

[4] = target: T2, Glucose-6-phosphatase catalytic subunit 1 (Rattus norvegicus, UniProt P43428); assay: Inhibition of glucose-6-phosphatase enzymatic activity in rat […] cells using G6P substrate incubated for 18 hrs by colorimetric assay; type: cell-based; in short: as §2
T2 sequence (P43428 whole entry): T1 sequence (whole entry)

[5] = Mus musculus, C2C12, read-out: EC50

Row | EC50 [1, 5] [µM] | inhibition [3] [%] | IC50 [4] [µM] | EC50 ([1]; c2c12) | SMILES | Efficacy [2] [%]
1 | 13.8 | – | – | – | O=C(/C=C/c1ccc(O)c(O)c1)OC[C@H]1O[C@@H](Oc2c(-c3ccc(O)cc3)oc3cc(O)cc(O)c3c2=O)[C@H](O)[C@@H](O)[C@@H]1O | 188
2 | 60.5 | – | – | – | O=c1c(O[C@@H]2O[C@H](CO)[C@H](O)[C@H](O)[C@H]2O)c(-c2ccc(O)c(O)c2)oc2cc(O)cc(O)c12 [HYPEROSIDE] | 211
3 | 25.6 | 19.6 | 391 | – | O=C1C[C@H](O[C@@H]2O[C@H](CO)[C@@H](O)[C@H](O)[C@H]2O)CO1 [GOODYEROSIDE] | 124
4 | – | 44 | 13.9 | Not Active | O=C(/C=C/c1ccc(O)c(O)c1)OC[C@H]1O[C@@H](O[C@@H]2COC(=O)C2)[C@H](O)[C@@H](O)[C@@H]1O | –
5 | 25.9 | – | – | – | COC(=O)C1=CO[C@@H](O[C@H]2O[C@H](CO)[C@@H](O)[C@H](O)[C@H]2O)[C@@H]2[C@H](C)O[C@@H](OC)C[C@H]12 | 120
6 | 18.5 | – | – | – | COc1cc(-c2oc3cc(O)cc(O)c3c(=O)c2O[C@@H]2O[C@H](CO)[C@@H](O)[C@H](O)[C@H]2O)ccc1O | 150
